# Most compounds without a hit are left out; they make up all but 2.1% or so of the library.
# m-calpain inh = calpain II (pig) inhibition; 0.37% of 220,000 active; purified calpain II, fluorogenic peptide substrate, 30 min; inhibition, % at 16 µM; AID 1236;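 active = inhibition above about 50%, limit read from the data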
# RanGTP-Impb inh = disruptors of Ran-importin-beta complex formation – biochemical, FRET, CFP-Ran, YFP-importin-beta, homogeneous, primary screen; 1.1% of 300,000 active; AID 2216; cell-free CFP-Ran/YFP-importin-beta FRET ratio; inhibition, % (concentration not given with the values);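 active = more than half of the replicate wells show a fall in the fluorescence ratio signal beyond about 16%, limit read from the data, passing the limit was not always enough; inconclusive = exactly half of the replicate wells pass the set limit; inactive = fewer than half of replicates pass the limit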;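 also: 0% = DMSO wells and 100% = Ran loaded with GDP instead of GTP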
# Runt-CBFb FRET = inhibitors of human RUNX1 Runt domain binding to CBFb. Q01196+Q13951. Cerulean-Runt/Venus-CBFb FRET ratio 530/480, 1 h. inhibition, % at 20 µM. 0.46% of 220,000 active. AID 1496;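 active = inhibition over about 50% at 20 µM in the single-dose screen, limit read from the data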;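 also: 0% = DMSO wells and 100% = excess unlabeled CBFb competitor control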
#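 Assay system: Cerulean-Runt domain fusion protein, energy donor; Signal: fluorescence energy transfer, 422 nm excitation, 530/480 nm emission; Timing: 1 h compound exposure, room temperature; Control set: unlabeled CBFb; Medium: Tris buffer pH 7.5 with salts and BSA; Compound: single test concentration of 20 µM, 1% DMSO final; Probe or stimulus: Venus-CBFb 100 nM.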
# Runt-SMMHC FRET = Runt domain-CBFb-SMMHC interaction inhibition | Q01196+Q13951 | Cerulean-Runt/Venus-CBFb-SMMHC FRET ratio 530/480, 1 h | inhibition, % at 20 µM | 0.74% of 220,000 active;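 active = mean inhibition across duplicate retests at 20 µM reaching about 50%, limit read from the data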;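 also: 0% = DMSO wells and 100% = wells with excess untagged CBFb-SMMHC; inhibitors lower the FRET ratio by blocking Runt binding to CBFb-SMMHC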
# FAS TE block = blocks the thioesterase domain of human fatty acid synthase; P49327; recombinant FAS-TE, OMFH fluorogenic substrate, fluorescence endpoint; inhibition, % at 15 µM; 0.67% of 360,000 active;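 active = compounds whose normalised, plate-corrected inhibition of enzyme fluorescence in the single-dose primary screen is 50% or more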;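 also: 0% = DMSO with enzyme and 100% = substrate without enzyme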
# FAS-TE inh conf = confirmation of human fatty acid synthase thioesterase inhibitors; shares compounds with FAS TE block; recombinant FAS-TE, OMFH fluorogenic substrate, fluorescence; inhibition, % at 15 µM; 45% of 2,300 active;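 active = compounds inhibiting the enzyme by at least 50% at 15 µM in any one of the replicates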;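 also: 0% = enzyme with DMSO only and 100% = wells lacking enzyme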
# The depositor's hits bear a star; u = inconclusive; x = no result given.
SMILES,m-calpain inh,RanGTP-Impb inh,Runt-CBFb FRET,Runt-SMMHC FRET,FAS TE block,FAS-TE inh conf
c1cc(-c2cc3nc(NC4CCCCC4)ccn3n2)ccc1OCCN1CCOCC1,x,x,x,x,6,x
C=CCn1c(=N)c(S(=O)(=O)c2ccc(C)c(C)c2)cc2c(=O)n3ccccc3nc21,x,160*,x,x,54*,-14
COC(=O)[C@]12CCCCC=C1N(Cc1cccc3ccccc13)C(=O)[C@H](CC(=O)NCC13CC4CC(CC(C4)C1)C3)C2,x,x,x,x,24,x
CC(C)(C)S(=O)(=O)N1Cc2ccc(CO)cc2[C@@H]1CCO,x,x,x,x,-11,x
C[C@@H]1CCCCO[C@H](CN(C)C(=O)Nc2ccc3c(c2)OCO3)[C@H](C)CN([C@@H](C)CO)C(=O)c2cc(NS(=O)(=O)c3ccc(Cl)cc3)ccc2O1,x,x,x,x,59*,14
COc1ccc(N2C(=O)C3C4c5ccccc5C(C=Nc5ccc(C)cc5C)(c5ccccc54)C3C2=O)cc1 (stereo unspecified),x,-2,x,x,56*,0
CC(=O)N1CCN(c2ccccc2NC(=O)c2ccc(-c3cccc([N+](=O)[O-])c3)o2)CC1,1,-3,7,-4,66*,42*
O=S(=O)(N1CCOCC1)N1CCOCC1,x,3,x,x,-4,x
O=C(O)c1ccc(Nc2nc(-c3cccnc3)nc3ccccc23)cc1,22,2,-1,-2,x,x
O=C(NCc1ccccn1)[C@@H]1CCCN1C(=O)[C@@H]1CCCN1C(=O)c1cccc(Cl)c1,x,x,x,x,-7,x
Cc1cccc(COCC(CC(C)C)N2CCN(C(=O)c3ccc(C(C)(C)C)cc3)CCC2=O)c1 (stereo unspecified),19,9,-16,-11,59*,56*
COc1ccc(OC)c(S(=O)(=O)N2CCN(c3ccccc3)CC2)c1,x,0,x,x,8,x
O=C(NN1C(=O)c2ccccc2NC1c1ccccn1)c1ccc([N+](=O)[O-])cc1 (stereo unspecified),18,u,2,-4,42,x
COc1ccc(-c2c(C)c3cc(O)ccc3oc2=O)cc1,x,4,x,x,6,x
Cc1cc2ncn(/N=C/c3ccc(-c4ccccc4)o3)c2cc1C,-36,0,-2,-5,50*,47
CN(C(=O)c1ccc(NC(=O)Cc2ccc(NC(=O)C3CCCN(S(=O)(=O)c4cccc([N+](=O)[O-])c4)C3)cc2)cc1)C1CCCC1 (stereo unspecified),x,x,x,x,66*,-3
Cc1ccc(C(=O)NCCNc2ncc(C(F)(F)F)cc2Cl)cc1[N+](=O)[O-],x,0,x,x,55*,60*
O=C(Nc1ccc(S(=O)(=O)Nc2ccccn2)cc1)c1ccc(Cl)cc1Cl,x,2,x,x,0,x
O=C1N=c2ccc([N+](=O)[O-])cc2=C1c1sc(=O)[nH]c1O,x,0,x,x,56*,66*
Cc1c(C)c(C)c(CN2CCCC2)c(C)c1C,-6,u,2,0,-4,x
N#CC1(NC(=O)COC(=O)c2cc([N+](=O)[O-])ccc2N2CCOCC2)CCCCC1,x,-6,x,x,68*,80*
O=C(COC(=O)c1cc([N+](=O)[O-])ccc1Cl)NC1CCCC1,x,-1,x,x,80*,87*
NC(=S)N/N=C/c1ccc(-c2ccc(SC(F)F)cc2)o1,19,2,11,-5,55*,39*
Cc1ccc(NC(=S)NCc2ccc3[nH]c4c(c3c2)CCCC4)cc1,-35,4,-12,-17,10,x
C/C(=C/CCC(C)C1CCC2(C)C3CCC4C(C)(C)C(=O)CCC4(C)C3=CCC12C)C(=O)O (stereo unspecified),15,0,0,1,x,x
SMILES,m-calpain inh,RanGTP-Impb inh,Runt-CBFb FRET,Runt-SMMHC FRET,FAS TE block,FAS-TE inh conf
COc1cc(C(=O)NC(=S)Nc2ccccc2[N+](=O)[O-])cc(OC)c1OC,-31,1,6,4,65*,25
CC(C)c1ccc(/C=N/NC(=O)CN(c2cccc(Cl)c2Cl)S(C)(=O)=O)cc1,-11,1,-10,-8,57*,58*
Cc1nc2ccccc2c(=O)n1CCc1ccc(O)cc1,x,-1,x,x,1,x
C=C[C@@H]1c2ccccc2N(S(=O)(=O)c2ccc(C)cc2)[C@H](c2ccc(OC(C)=O)cc2)C1(C#N)C#N,x,x,x,x,62*,14
CCOC1=C2CN(S(=O)(=O)c3ccc(C)cc3)[C@@H](c3ccccc3)C[C@H]2[C@H]2C(=O)N(c3ccccc3)C(=O)[C@H]2C1,x,x,x,x,69*,9
CC(C)(C)OC(=O)N[C@@H](CCCCNC(=O)OCc1ccccc1)c1nnc([C@H](CCCCNC(=O)OCc2ccccc2)NC(=O)OC(C)(C)C)o1,23,-1,-12,-5,66*,27
COc1cc([N+](=O)[O-])ccc1NC(=O)C[n+]1cccc(C)c1,-23,-2,2,5,-6,x
O=C(Cc1ccccc1)Nc1ncnc2c1C(c1ccccc1)c1c(ccc3ccccc13)O2 (stereo unspecified),x,x,x,x,43,x
C[C@]12C(=O)N(c3ccc(Cl)cc3)C(=O)N1[C@@H]1c3ccccc3OC[C@@H]1[C@H]2c1ccccc1,x,-2,x,x,55*,32
O=C(CN1CCN(c2cccc(Cl)c2)CC1)Nc1ccc([N+](=O)[O-])cc1C(=O)Nc1ccccc1F,-6,6,1,0,60*,24
CCCCOc1ccc(C(=O)N/C(=C\c2ccc([N+](=O)[O-])cc2)C(=O)OCc2ccco2)cc1,-1,x,-2,-8,60*,40
CCCCn1nnnc1C1(C)CCC(=O)N1c1ccc(N2CCOCC2)cc1 (stereo unspecified),x,x,x,x,-4,x
Cc1cc(C(=O)N2CCCC(C(=O)c3ccc4ccccc4c3)C2)n(C)n1 (stereo unspecified),-59,-1,2,-3,0,x
O=[N+]([O-])c1cc(-c2csc(NCCc3nc4cc(Cl)c(Cl)cc4n3CCCO)n2)ccc1Cl,x,u,x,x,75*,72*
COc1cc(C(=O)NCC2(c3ccccc3)CCCC2)cc(OC)c1OC,x,3,x,x,2,x
CC(C(=O)N1CCN(Cc2ccccc2)CC1)c1ccc([N+](=O)[O-])cc1 (stereo unspecified),-8,0,1,0,28,x
COc1ccc(-c2csc(NC(=O)c3ccccc3NS(=O)(=O)c3ccc(C)cc3)n2)cc1,-42,-1,-5,-3,56*,49*
O=C(O)CC(NC(=O)CCC1CCCCC1)c1cc([N+](=O)[O-])ccc1Cl (stereo unspecified),-1,u,0,0,60*,67*
Cc1cccc(Cn2c(Sc3nc(C)cs3)nc3c2c(=O)[nH]c(=O)n3C)c1,-3,2,-2,5,21,x
S=c1[nH]c2cc3ccccc3cc2[nH]1,19,-1,9,3,-1,x

# Screens: PubChem BioAssay, several laboratories
